Experimental data reported in ChEMBL document CHEMBL1122721, “Synthesis and antiarrhythmic activity of new 1-[1-[2-[3-(alkylamino)-2-hydroxypropoxy]phenyl]vinyl]-1 H-imidazoles and related compounds” (J Med Chem, 1984).
Several values for one entry are separate records, joined by “and”; a condition that tells them apart may be missing. Equal entries are not always repeated.

Key:
Canis familiaris [1] = assay: Effect on ischemic arrhythmias was studied in dogs, by glass bead method. 60 mg/kg was administered perorally and percent sinus beats after compound administration, was reported.; assay type: functional, Canis lupus familiaris; settings: route oral
Outline: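 Conscious dogs; ventricular arrhythmias induced by inserting a glass bead into a coronary artery, with marked arrhythmias persisting for 24 h. Compound given orally. Lead II ECG recorded continuously by telemetry. Percent sinus beats measured before and after dosing, and duration of effect in min recorded.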

Canis familiaris [2] = assay: Effect on ischemic arrhythmias was studied in dogs. 10 mg/kg was injected intravenously and percent sinus beats after compound administration, was reported.; assay type: functional, Canis lupus familiaris; settings: route intravenous
Outline: (§1)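 Conscious dogs with ischemic ventricular arrhythmias persisting for 24 h after a glass bead was inserted into a coronary artery. Compound was given iv or orally. Lead II ECG recorded continuously by telemetry. Percent sinus beats taken before and after dosing, plus duration of effect (min).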

Canis familiaris [3] = assay: Effect on ischemic arrhythmias was studied in dogs. 10 mg/kg was injected intravenously and percent sinus beats before compound administration, was reported.; assay type: functional, Canis lupus familiaris; settings: route intravenous; outline: as §1
Cavia porcellus [4] = organism: Cavia porcellus; assay: Maximal follow rate showing the contractile frequencies of atria to electrical stimulation 10 min after incubation with right atria of guinea pig.; assay type: functional
Outline: (§2)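 Isolated right atria driven by electrical stimulation (Dawes' method). Maximal follow rate, the highest contractile frequency the atria follow, measured as an index of refractory period 10 min after incubation with compound.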

Mus musculus [5] = assay: Compound was evaluated for ventricular extrasystole, 30 min before aconitine infusion, at a dose of 30 mg/kg, perorally administered in mice; S=significant antiarrhythmic effect; assay type: functional, organism-based; design: dose 30 mg/kg; settings: Heart
Outline: (§3)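 Aconitine arrhythmia model in pentobarbital-anesthetized male mice (20-35 g). Test compound was given iv 3 min or po 30 min before continuous tail-vein infusion of aconitine (0.685 µg/min). Lead II ECG recorded; onset times of ventricular extrasystole (VES) and ventricular tachycardia (VT) were measured.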

Mus musculus [6] = assay: Compound was evaluated for ventricular tachycardia activity in intravenously administered mice, 3 min before aconitine infusion, at a dose of 10 mg/kg; S=significant antiarrhythmic effect; assay type: functional, organism-based; design: dose 10 mg/kg; settings: Heart; outline: as §3
Mus musculus [7] = assay: Compound was evaluated for ventricular tachycardia activity in perorally administered mice, 30 min before aconitine infusion, at a dose of 30 mg/kg; S=significant antiarrhythmic effect; assay type: functional, organism-based; design: dose 30 mg/kg; settings: Heart; outline: as §3
Mus musculus [8] = assay: Compound was evaluated for ventricular extrasystole activity, 3 min before aconitine infusion, at a dose of 10 mg/kg, intravenously administered in mice; S=significant antiarrhythmic effect; assay type: functional, organism-based; design: dose 10 mg/kg; settings: Heart; outline: as §3
[9] = Lethal dose in mice (LD50) (following i.v. dosing); settings: mouse, in vivo, iv
Canis familiaris [10] = assay: Effect on ischemic arrhythmias was studied in dogs, by glass bead method. 60 mg/kg was administered perorally and percent sinus beats before compound administration, was reported.; assay type: functional, Canis lupus familiaris; settings: route oral; outline: as §1
Canis familiaris [11] = organism: Canis familiaris; assay: Duration of ischemic arrhythmias in dogs determined in minutes.
Canis familiaris [12] = assay: Effect on ischemic arrhythmias was studied in dogs. 3 mg/kg was injected intravenously and percent sinus beats after compound administration, was reported.; assay type: functional, Canis lupus familiaris; settings: route intravenous; outline: as §1
Canis familiaris [13] = assay: Effect on ischemic arrhythmias was studied in dogs. 3 mg/kg was injected intravenously and percent sinus beats before compound administration, was reported.; assay type: functional, Canis lupus familiaris; settings: route intravenous; outline: as §1
Mus musculus [14] = assay: Compound was evaluated for ventricular extrasystole activity, 3 min before aconitine infusion, at a dose of 3 mg/kg, intravenously administered in mice; S=significant antiarrhythmic effect; assay type: functional, organism-based; design: dose 3 mg/kg; settings: Heart; outline: as §3
Mus musculus [15] = assay: Compound was evaluated for ventricular tachycardia activity in intravenously administered mice, 3 min before aconitine infusion, at a dose of 3 mg/kg; S=significant antiarrhythmic effect; assay type: functional, organism-based; design: dose 3 mg/kg; settings: Heart; outline: as §3
[16] = target: Adrenergic receptor beta (Cavia porcellus); assay: Beta adrenergic receptor blocking activity measured by the inotropic effect was determined 1 hr after pretreament of the right atria in guinea pig
[17] = target: Adrenergic receptor beta (Cavia porcellus); assay: Beta adrenergic receptor blocking activity measured by the chronotropic effect was determined 1 hr after pretreatment of the right atria in guinea pig
Canis familiaris [18] = assay: Effect on ischemic arrhythmias was studied in dogs, by glass bead method. 10 mg/kg was administered perorally and percent sinus beats after compound administration, was reported.; assay type: functional, Canis lupus familiaris; settings: route oral; outline: as §1
Canis familiaris [19] = assay: Effect on ischemic arrhythmias was studied in dogs, by glass bead method. 10 mg/kg was administered perorally and percent sinus beats before compound administration, was reported.; assay type: functional, Canis lupus familiaris; settings: route oral; outline: as §1
Mus musculus [20] = assay: Compound was evaluated for ventricular tachycardia activity in perorally administered mice, 30 min before aconitine infusion, at a dose of 10 mg/kg; S=significant antiarrhythmic effect; assay type: functional, organism-based; design: dose 10 mg/kg; settings: Heart; outline: as §3
Mus musculus [21] = assay: Compound was evaluated for ventricular extrasystole, 3 min before aconitine infusion, at a dose of 3 mg/kg, intravenously administered in mice; S=significant antiarrhythmic effect; settings: Heart
Mus musculus [22] = assay: Compound was evaluated for ventricular extrasystole activity, 30 min before aconitine infusion, at a dose of 10 mg/kg, perorally administered in mice; S=significant antiarrhythmic effect; settings: Heart
Cavia porcellus [23] = organism: Cavia porcellus; assay: Effect on maximal follow rate showing the contractile frequencies of atria to electrical stimulation 10 min after incubating compound with right atria of guinea pig; assay type: functional; outline: as §2
Mus musculus [24] = assay: Compound was evaluated for ventricular tachycardia activity in intravenously administered mice, 3 min before aconitine infusion, at a dose of 1 mg/kg; S=significant antiarrhythmic effect; assay type: functional, organism-based; design: dose 1 mg/kg; settings: Heart; outline: as §3
Mus musculus [25] = assay: Compound was evaluated for ventricular extrasystole activity, 3 min before aconitine infusion, at a dose of 1 mg/kg, intravenously administered in mice; S=significant antiarrhythmic effect; assay type: functional, organism-based; design: dose 1 mg/kg; settings: Heart; outline: as §3
Mus musculus [26] = assay: Compound was evaluated for ventricular extrasystole, 30 min before aconitine infusion, at a dose of 10 mg/kg, perorally administered in mice; S=significant antiarrhythmic effect; assay type: functional, organism-based; design: dose 10 mg/kg; settings: Heart; outline: as §3
Mus musculus [27] = assay: Compound was evaluated for ventricular extrasystole activity, 3 min before aconitine infusion, at a dose of 30 mg/kg, intravenously administered in mice; S=significant antiarrhythmic effect; assay type: functional, organism-based; design: dose 30 mg/kg; settings: Heart; outline: as §3

SMILES	Decrease (Cavia porcellus [4])	Activity (Mus musculus [5])	Activity (Mus musculus [7])	LD50 [9]	Sinus beats (Canis familiaris [12])	Sinus beats (Canis familiaris [13])	Activity (Mus musculus [15])	pA2 [16]	pA2 [17]	other results
CC(C)N(CCC(C(N)=O)(c1ccccc1)c1ccccn1)C(C)C (stereo unspecified) [DISOPYRAMIDE]	15.7%	Anti-arrhythmic	Anti-arrhythmic	30 mg/kg						Sinus beats (Canis familiaris [1]): 66.2%; Sinus beats (Canis familiaris [2]): 88.4%; Sinus beats (Canis familiaris [3]): 22.4%; Activity (Mus musculus [6]): Anti-arrhythmic; Activity (Mus musculus [8]): Anti-arrhythmic; Sinus beats (Canis familiaris [10]): 10.1%
C=C(c1ccccc1OCC(O)CNC(C)C)n1cncn1 (stereo unspecified)		Anti-arrhythmic			28.3%	9.8%	Anti-arrhythmic	6.33	6.12	Duration (Canis familiaris [11]): 15 min; Activity (Mus musculus [14]): Anti-arrhythmic
C=C[C@H]1CN2CC[C@H]1C[C@@H]2[C@@H](O)c1ccnc2ccc(OC)cc12 [QUINIDINE]	26.4%	Anti-arrhythmic	Anti-arrhythmic							Sinus beats (Canis familiaris [1]): 58.3%; Sinus beats (Canis familiaris [2]): 74.1%; Sinus beats (Canis familiaris [3]): 14.1%; Activity (Mus musculus [6]): Anti-arrhythmic; Activity (Mus musculus [8]): Anti-arrhythmic; Sinus beats (Canis familiaris [10]): 4.2%
C=C(c1c(Cl)ccc(Cl)c1OCC(O)CNC(C)C)n1ccnc1 (stereo unspecified)	45.7%				88.9%	5.8%	Anti-arrhythmic	5.29	4.86	Sinus beats (Canis familiaris [18]): 69.3%; Sinus beats (Canis familiaris [19]): 9.3%; Activity (Mus musculus [20]): Anti-arrhythmic; Activity (Mus musculus [21]): Anti-arrhythmic
C=C(c1cc(Cl)ccc1OCC(O)CNC(C)(C)C)n1cccn1 (stereo unspecified)	45.7%			32.5 mg/kg	14.3%	1.8%	Anti-arrhythmic	6.99	6.9	Activity (Mus musculus [22]): Anti-arrhythmic
CC(C)NCC(O)COc1cccc2ccccc12 (stereo unspecified) [PROPRANOLOL]		Anti-arrhythmic								Sinus beats (Canis familiaris [1]): 51.6%; Decrease (Cavia porcellus [23]): 33.5%; Activity (Mus musculus [6]): Anti-arrhythmic; Activity (Mus musculus [8]): Anti-arrhythmic; Sinus beats (Canis familiaris [10]): 12%
C=C(c1c(C)c(C)cc(Cl)c1OCC(O)CNC(C)C)n1ccnc1 (stereo unspecified)	29.8%	Anti-arrhythmic	Anti-arrhythmic	15.5 mg/kg				5.96	5.04	Activity (Mus musculus [24]): Anti-arrhythmic; Activity (Mus musculus [25]): Anti-arrhythmic
C=C(c1c(C)ccc(Cl)c1OCC(O)CNC(C)(C)C)n1ccnc1 (stereo unspecified)	49.8%			29.5 mg/kg	59.1%	11.7%	Anti-arrhythmic	5.77	5.04	Duration (Canis familiaris [11]): 30 min; Activity (Mus musculus [14]): Anti-arrhythmic; Activity (Mus musculus [26]): Anti-arrhythmic; Activity (Mus musculus [20]): Anti-arrhythmic
C=C(c1c(Cl)ccc(Cl)c1OCC(O)CNCC(C)C)n1ccnc1 (stereo unspecified)	34.9%				94.5%	6.5%		5.81	4.89	Duration (Canis familiaris [11]): 60 min and 180 min; Sinus beats (Canis familiaris [18]): 44.8%; Sinus beats (Canis familiaris [19]): 9.9%; Activity (Mus musculus [26]): Anti-arrhythmic; Activity (Mus musculus [24]): Anti-arrhythmic; Activity (Mus musculus [20]): Anti-arrhythmic; Activity (Mus musculus [25]): Anti-arrhythmic
C=C(c1ccc(Cl)c(Cl)c1OCC(O)CNC(C)C)n1ccnc1 (stereo unspecified)							Anti-arrhythmic	4.9	4.52	Activity (Mus musculus [21]): Anti-arrhythmic
C=C(c1c(C)ccc(Cl)c1OCC(O)CNC(C)C)n1ccnc1 (stereo unspecified)			Anti-arrhythmic					5.55	5.67	Activity (Mus musculus [27]): Anti-arrhythmic; Activity (Mus musculus [24]): Anti-arrhythmic
